# Results as given in PubChem BioAssay AID1040 (The Scripps Research Institute Molecular Screening Center, 2008).
# In all, about 200,000 compounds went through this assay and about 2,000 (1%) were called active. This excerpt belongs to a sample that is enriched for actives. Unmarked numbers belong to inactive results.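 Rule for the calls: active = inhibition above the campaign mean inhibition of all tested compounds plus 3 SD (cut at about 20% in these data); inactive = the rest.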
# Target: Neuropeptide Y receptor type 1 (Homo sapiens) (UniProt P25929)
# Test: NPY-Y1 receptor antagonists, primary screen, cell-based (AID 1040);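 note: 0% = DMSO wells given NPY plus isoproterenol and 100% = isoproterenol alone without NPY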
# Settings: HEK293-CNG Y1 cells, membrane potential fluorescence; at 3.6 µM; stronger effect = higher value; NPY at EC95, then isoproterenol
# Outline: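 System: HEK293 cells with Y1 receptor plus CNG channel / Probe or stimulus: NPY 25 nM then isoproterenol 1 µM plus Ro 20-1724 25 µM / Compound: one concentration, 3.6 µM, in 0.4% DMSO / Schedule: compound incubation 1 h at room temperature, readout 45 min post-stimulation / Measured by: membrane potential fluorescence / Read-out: % inhibition of NPY effect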
# Neuropeptide Y receptor type 1 (Homo sapiens), sequence (P25929 whole entry, looked up): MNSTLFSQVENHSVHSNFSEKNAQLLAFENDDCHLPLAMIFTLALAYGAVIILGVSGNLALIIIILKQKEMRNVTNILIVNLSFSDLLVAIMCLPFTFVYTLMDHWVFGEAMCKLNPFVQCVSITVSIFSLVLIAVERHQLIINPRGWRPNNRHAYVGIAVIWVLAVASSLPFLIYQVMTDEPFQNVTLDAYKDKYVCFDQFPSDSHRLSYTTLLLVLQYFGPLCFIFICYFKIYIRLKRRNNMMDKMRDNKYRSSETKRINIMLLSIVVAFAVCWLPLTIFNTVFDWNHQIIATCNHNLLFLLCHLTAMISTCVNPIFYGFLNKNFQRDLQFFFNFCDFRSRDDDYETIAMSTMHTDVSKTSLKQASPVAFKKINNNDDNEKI
row,Compound,inhibition
1,CCCOC(=O)c1cc2ccccc2oc1=O,1.89%
2,CCNC(=O)COC(=O)/C=C/c1c(C)nn(Cc2cccc(OC)c2)c1Cl,9.4%
3,Oc1ccccc1C=NC1CCCCC1N=Cc1ccccc1O (centres undefined),4.16%
4,Cc1ccc(/C=N/NC(=O)c2sccc2OCc2ccc(F)cc2)cc1,27.2% (active)
5,CCCCOC(=O)Nc1sc2nc(C)cc(C)c2c1-n1cccc1,2.5%
6,CCOCCCNCc1cc(Br)ccc1OCC,11.8%
7,COc1ccc(C2CC(=O)Nc3sc(=N)c4c(N)c(C#N)c(N)nc4c32)cc1OC (centres undefined),60.1% (active)
8,COc1ccccc1CNC(=O)C1CCN(c2nc3ccccc3o2)CC1,-3.62%
9,O=C1c2cccc3cccc(c23)C(=O)N1CCCCCc1n[nH]c(=S)o1,5.39%
10,N#C/C(=C\c1ccc(-c2cccc([N+](=O)[O-])c2)o1)C(=O)NCCN1CCOCC1,0.61%
11,CCCOC(=O)c1[nH]c2c(c1C)C(=O)CC(c1cccs1)C2 (centres undefined),33.9% (active)
12,CC(=O)Nc1nonc1-c1nc2ccccc2n1Cc1ccccn1,1.23%
13,COc1ccc(NC(=O)CCNS(=O)(=O)c2ccc3c(c2)c(=O)n(C)c(=O)n3C)cc1OC,5.39%
14,COc1cc(CNC2CCCCC2)c(Br)cc1OC1CCCC1,-5.34%
15,Cc1c(Cl)c([N+](=O)[O-])nn1CC(=O)NCC1CCCO1 (centres undefined),-5.55%
16,CCCOc1ccc2c3c(c(=O)oc2c1OCCC)CCC3,21.1% (active)
17,Cc1cccc(NC(=S)NC23CN4CN(CN(C4)C2)C3)c1,-0.45%
18,CNC(=O)COC(=O)c1cc(-c2ccc(OC)cc2)nc2ccccc12,3.85%
19,C/C(=N\NC(=S)NCc1ccccc1)c1ccc(Cl)cc1,21.7% (active)
20,COCCNC(=O)C(c1ccc(C)o1)N(Cc1ccccc1)C(=O)Cn1nnc2ccccc21 (centres undefined),7.77%
21,O=C(COC(=O)C1CC2C=CC1C2)Nc1ccccc1 (centres undefined),-2.39%
22,CCOC(=O)C1CCN(C(=O)/C=C/c2cc(OC)c(OC)c(OC)c2)CC1,-1.4%

row,Compound,inhibition
1,C/C=C/c1ccc(OCC(O)CN2CCCCCCC2)c(OC)c1 (centres undefined),16.4%
2,O=C(CC1CCCCC1)Nc1c2c(nn1-c1ccc(F)cc1)CS(=O)(=O)C2,46.3% (active)
3,CS/C(=C\[N+](=O)[O-])Nc1ccc(C)cc1,10.6%
4,Cc1ccnc(NC(=O)CCC(=O)N(CC(=O)NCc2ccccc2)Cc2ccco2)c1,2.07%
5,Cc1ccc2nc(-c3ccccn3)cc(C(=O)Nc3ccc4c(c3)OCO4)c2c1,31.6% (active)
6,COc1ccc(Cc2nnc(N/N=C/c3ccccc3O)[nH]c2=O)cc1OC,7.54%
7,CC(=O)N(CCCN(C)C)c1nc2ccc(C)cc2s1,-0.43%
8,O=C1c2ccccc2C(=O)N1c1ccccc1S(=O)C(F)(F)F (centres undefined),21.4% (active)
9,COCCNc1nc2nonc2nc1N1CCCC1c1nccs1 (centres undefined),0.14%
10,CCN(CCCNC(=O)CSc1cc(=O)n(C)c2cc(Cl)ccc12)Cc1ccccc1,1.58%
11,Cc1ccc(C(=O)NCC(=O)O)s1,-2.04%
12,CCC1CCCCN1C(=O)CSc1nc2c(c(=O)n(C)c(=O)n2C)n1C (centres undefined),4.16%
13,CCCCCCn1c(CN2CCCCC2)nc2c1c(=O)n(C)c(=O)n2C,11.1%
14,Cc1occc1C(=O)N1CCCc2ccccc21,1.99%
15,Cc1ccc(Cn2c(NC(=O)c3ccco3)nc3ccccc32)cc1,24.1% (active)
16,Cc1cccc(C(=O)Nc2ccccc2N2CCN(c3ccc(F)cc3)CC2)c1,6.05%
17,CCOC(=O)CSc1nc2c(c(=O)n(C)c(=O)n2C)n1Cc1ccccc1F,1.86%
18,O=C1C2N=NN(CC(=O)N3N=C(c4cccc5ccccc45)CC3c3ccccc3)C2C(=O)N1c1ccccc1 (centres undefined),6.21%
19,Cc1ccc(-c2cc(C(=O)N3CCc4ccccc4C3)no2)cc1,28.6% (active)
20,COc1ccc2oc(=O)c(C(=O)N3CCCC3)cc2c1,1%
21,CCOc1ccc(S(=O)(=O)NCCSc2ccccc2)cc1,28.4% (active)
22,CC(=O)c1ccc(NC(=O)c2ccc3c(Cl)c4c(nc3c2)CCCC4)cc1,-4.67%

row,Compound,inhibition
1,COC(=O)c1ccc(COC(=O)c2c(C)nn(Cc3ccccc3Cl)c2Cl)o1,22.2% (active)
2,O=C(CC1NCCNC1=O)Nc1cc(Cl)cc(Cl)c1 (centres undefined),0.62%
3,O=C(CN1C(=O)NC2(CCCC2)C1=O)NCC1CCCO1 (centres undefined),-1.75%
4,Cc1ccc(S(=O)(=O)CC(=O)Nc2c(C)n(C)n(-c3ccccc3)c2=O)cc1,1%
5,COc1ccccc1C1C2=C(COC2=O)Nc2cc3c(cc21)OCO3 (centres undefined),36.2% (active)
6,Cc1ccc(-c2nnc(SCC(=O)N/N=C/c3cccs3)n2-c2ccc(C)cc2)cc1,0.85%
7,COC(=O)Cc1ccc(N(Cc2ccccc2F)S(=O)(=O)c2ccc(Br)cc2)cc1,18.1%
8,CCOP(=O)(OCC)C(Nc1cccc(C)c1)c1ccc(F)cc1 (centres undefined),6.17%
9,CCc1ccc(CNC(=O)C2CCCN(c3nc4ccccc4o3)C2)cc1 (centres undefined),26.4% (active)
10,Cc1ccc(OCC(=O)Nn2cnc3ccccc32)cc1,8.06%
11,CCCN(CC(=O)Nc1ccc(C(N)=O)cc1)CC(=O)Nc1ccccc1C,-0.18%
12,COc1cc(NC(=S)N2CCCC(C)C2)cc(OC)c1OC (centres undefined),-1.31%
13,O=C(CC1SCCNC1=O)Nc1ccc(Cl)cc1 (centres undefined),6.74%
14,COc1ccc(-n2nc(C(=O)Nc3cc(OC)c(OC)c(OC)c3)c3ccccc3c2=O)c(OC)c1,1.85%
15,Cc1ccc(S(=O)(=O)N(C)CC(=O)OCC(=O)N2CC(=O)Nc3ccccc32)cc1,1.33%
16,O=C(CC(Cc1ccccc1)C(=O)O)NCCc1ccc2c(c1)OCO2 (centres undefined),8.49%
17,CCOC(=O)c1nn(-c2cccc(C)c2)cc1C(=O)c1ccccc1,22% (active)
18,Cc1cc(C)c(OCCN2CC(C)OC(C)C2)c(Br)c1 (centres undefined),9.03%
19,COc1ccc(C(=O)CSc2nnc(COc3ccccc3)n2Cc2ccco2)cc1,24.4% (active)
20,O=C(C(=O)N1CCc2ccccc2C1)N1CCc2ccccc2C1,1.24%
